The target in assay [1] is Neuronal acetylcholine receptor subunit alpha-7 (Rattus norvegicus, UniProt Q05941). The assay can be described thus: Inhibition of [3H]-MLA binding to Nicotinic acetylcholine receptor alpha-7 in rat brain membranes; NA= Not active. The format is cell membranes. An outline of the steps:
(§1)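 Rat whole brain minus cortex and cerebellum, homogenized in HEPES buffer (pH 7.5), washed by repeated 25,000g spins with one 37 °C 10-min incubation, stored at −70 °C. Membranes ([…]) incubated 60 min at room temperature with 3 nM radioligand plus analogue ([…]) in HEPES assay buffer with 50 mM Tris. Nonspecific binding defined with […] MLA, respectively. PEI-soaked GF/B filtration. Four independent experiments.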

Assay [2] has as its target T1, Neuronal acetylcholine receptor; alpha4/beta2 (Rattus norvegicus, UniProt P09483+P12390). The assay can be described thus: Inhibition of [3H]nicotine binding to Nicotinic acetylcholine receptor alpha4-beta2 in rat brain membranes; NA= Not active. The format is cell membranes. In short, it runs like this:
as §1

Assay [3] is filed under the species Rattus norvegicus. Kind of assay: Inhibitory activity against nAChR mediated nicotine-evoked [3H]DA overflow using rat striatal slices. The assay is classed as functional, organism-based. An outline of the steps:
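Rat striatal slices preincubated in oxygenated Krebs' buffer (pH 7.4) at 34 °C, loaded with [³H]DA during the last 30 min of the 60-min incubation. Slices then superfused at 34 °C with buffer containing nomifensine and pargyline. Nicotine-evoked overflow was normalized to slice tritium content, using a repeated-measures design.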

Assay [4] has as its target T1, Neuronal acetylcholine receptor; alpha4/beta2. Kind of assay: Inhibition of [3H]nicotine binding to Nicotinic acetylcholine receptor alpha4-beta2 in rat brain membranes. The format is cell membranes. In short, it runs like this:
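Rat whole-brain membranes (cortex and cerebellum removed), washed by repeated centrifugation and stored at −70 °C. Incubated with 3 nM [³H]nicotine and a range of analogue concentrations in pH 7.5 HEPES-based buffer with Tris, 60 min at room temperature. Nonspecific binding defined with nicotine. Filtration on PEI-soaked GF/B filters, scintillation counting. Ki is the mean of four independent experiments with standard error.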

Assay [5] is filed under the species Rattus norvegicus. The assay can be described thus: Inhibitory activity against nAChR mediated nicotine-evoked [3H]DA overflow using rat striatal slices; Not determined. The format is functional, organism-based. An outline of the steps: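 Rat striatal slices (4–6 mg) preincubated 60 min in oxygenated Krebs' buffer, pH 7.4, at 34 °C, […] [³H]DA (final) over the last 30 min. Slices then superfused at 1 mL/min, 34 °C, with nomifensine and pargyline present. Fractional release normalized to slice total tritium. Intrinsic and inhibitory activity measured on slices from the same rat. Means of 3–6 experiments.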

T1 sequence (P09483 whole entry): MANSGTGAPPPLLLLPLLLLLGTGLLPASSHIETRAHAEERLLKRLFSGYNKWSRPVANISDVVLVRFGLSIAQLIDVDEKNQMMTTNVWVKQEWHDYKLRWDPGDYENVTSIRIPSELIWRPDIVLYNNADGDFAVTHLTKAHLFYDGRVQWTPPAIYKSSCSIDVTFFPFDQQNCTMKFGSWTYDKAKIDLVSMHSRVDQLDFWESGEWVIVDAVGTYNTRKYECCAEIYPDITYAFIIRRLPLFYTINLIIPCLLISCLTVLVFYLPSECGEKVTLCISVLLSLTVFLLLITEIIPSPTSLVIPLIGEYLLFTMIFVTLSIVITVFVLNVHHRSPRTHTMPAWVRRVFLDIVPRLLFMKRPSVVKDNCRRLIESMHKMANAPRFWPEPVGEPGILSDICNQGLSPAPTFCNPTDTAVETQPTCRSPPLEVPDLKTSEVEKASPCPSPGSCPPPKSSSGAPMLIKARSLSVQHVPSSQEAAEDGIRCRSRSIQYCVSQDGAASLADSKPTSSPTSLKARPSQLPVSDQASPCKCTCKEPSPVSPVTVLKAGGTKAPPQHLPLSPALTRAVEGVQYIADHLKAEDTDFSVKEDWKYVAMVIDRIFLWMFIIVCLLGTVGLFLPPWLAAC
T1 sequence (P12390 whole entry): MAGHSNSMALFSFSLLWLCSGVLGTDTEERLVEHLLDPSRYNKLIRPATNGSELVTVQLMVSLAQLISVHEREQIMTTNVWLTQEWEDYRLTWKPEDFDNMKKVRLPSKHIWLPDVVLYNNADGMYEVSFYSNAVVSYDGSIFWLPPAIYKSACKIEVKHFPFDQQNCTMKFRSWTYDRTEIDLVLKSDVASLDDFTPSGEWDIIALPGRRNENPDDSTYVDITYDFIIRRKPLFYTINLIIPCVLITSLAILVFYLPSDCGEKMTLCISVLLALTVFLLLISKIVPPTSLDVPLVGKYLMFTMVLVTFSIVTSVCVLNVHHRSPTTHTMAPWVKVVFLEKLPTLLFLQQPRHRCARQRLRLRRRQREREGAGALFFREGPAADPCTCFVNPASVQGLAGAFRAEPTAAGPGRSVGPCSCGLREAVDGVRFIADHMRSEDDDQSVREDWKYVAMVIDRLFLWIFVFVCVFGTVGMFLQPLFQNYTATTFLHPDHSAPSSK
Sequence of Neuronal acetylcholine receptor subunit alpha-7 (Q05941 whole entry): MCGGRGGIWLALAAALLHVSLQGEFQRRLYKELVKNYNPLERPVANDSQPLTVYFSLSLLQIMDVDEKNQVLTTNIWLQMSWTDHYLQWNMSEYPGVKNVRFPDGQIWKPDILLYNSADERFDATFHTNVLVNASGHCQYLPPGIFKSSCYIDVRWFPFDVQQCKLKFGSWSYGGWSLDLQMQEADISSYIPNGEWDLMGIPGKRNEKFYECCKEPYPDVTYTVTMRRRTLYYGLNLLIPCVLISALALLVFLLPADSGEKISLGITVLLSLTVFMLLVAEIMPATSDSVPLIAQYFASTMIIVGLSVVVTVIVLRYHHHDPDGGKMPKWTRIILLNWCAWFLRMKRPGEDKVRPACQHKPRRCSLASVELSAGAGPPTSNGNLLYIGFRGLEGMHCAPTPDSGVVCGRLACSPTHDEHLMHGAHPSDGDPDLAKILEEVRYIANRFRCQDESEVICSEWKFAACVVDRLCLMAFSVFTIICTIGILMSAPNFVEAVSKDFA

In the case of `CCCCCCCCCCC[n+]1cccc(C)c1.[I-]`, the Ki entry in assay [1] and in assay [2] was “Not Active” throughout.

As for `CCCCCCCCCCCC[n+]1cccc(C)c1.[I-]`, the Ki entry in assay [1] and in assay [2] was “Not Active” throughout. The same compound yielded an IC50 in assay [3] of 30 nM.

Regarding `Cc1ccc[n+](CCCCCC[n+]2cccc(C)c2)c1.[I-].[I-]`, the Ki result in assay [1] and in assay [2] was “Not Active” in each case. In assay [3], this compound registered a half-maximal inhibitory concentration (IC50) of 1660 nM.

Turning to `CCCCCCCCC[n+]1cccc(C)c1.[I-]`, the Ki result in assay [1] is “Not Active”; in assay [4], 62 µM.

On to `CCCCCCCC[n+]1cccc(C)c1.[I-]`, for which the Ki result in assay [1] and in assay [2] was “Not Active” throughout. In assay [3], this compound showed an IC50 of 1000 nM.

Regarding `Cc1ccc[n+](CCCCCCCCCCC[n+]2cccc(C)c2)c1.[Br-].[Br-]`, the Ki entry in assay [1] is on record as “Not Active”. Further, in assay [3], the IC50 was 610 nM.

Consider `Cc1ccc[n+](CCCCCCCCCC[n+]2cccc(C)c2)c1.[I-].[I-]`, for which the Ki entry in assay [1] and in assay [2] was “Not Active” each time. Moreover, half-maximal inhibition in assay [3] (IC50) was put at 30 nM.

With `CCCCCCCCCC[n+]1cccc(C)c1.[I-]`, the figures for the Ki entry in assay [1] and in assay [4] were “Not Active” and 26 µM, respectively. The compound also gave an IC50 in assay [3] of 300 nM.

In the case of `Cc1ccc[n+](CCCCCCCCCCCC[n+]2cccc(C)c2)c1.[Br-].[Br-]`, the Ki entry in assay [1] was “Not Active”. This compound also showed an IC50 in assay [3] of 5 nM.

Consider `Cc1ccc[n+](CCCCCCCCC[n+]2cccc(C)c2)c1.[Br-].[Br-]`, for which the inhibitory constant (Ki) result in assay [1] is “Not Active”.

For the compound `Cc1ccc[n+](CCCCCCCC[n+]2cccc(C)c2)c1.[I-].[I-]`, the Ki result in assay [1] and in assay [2] was “Not Active” in each case. The same compound had an IC50 in assay [5] of 10 nM.

In general, Ki refers to the equilibrium dissociation constant of an inhibitor or competing ligand from its target. The low end stands for tighter binding, the high end for weaker binding. For orientation: IC50 means the concentration at which inhibition is half-maximal. Read a low IC50 as greater potency in that assay.

Source of the values: ChEMBL document CHEMBL1137969, “Subtype-selective nicotinic receptor antagonists: potential as tobacco use cessation agents” (Bioorg Med Chem Lett, 2004).
